{"source": "ChEMBL document CHEMBL3414496", "about": "“Synthesis and biological evaluation of novel 2-heteroarylimino-1,3-thiazolidin-4-ones as potential anti-tumor agents” (Eur J Med Chem, 2015)", "note": "Activity calls are given as the source filed them. The rule behind the calls is not given here."}
{"system": "HT-29", "test": "Induction of cell cycle arrest in human HT-29 cells assessed as accumulation at subG1 phase at 0.5 to 10 uM by propidium iodide staining based flow cytometry", "type": "functional", "conditions": "not given"}
{"smiles": "COc1ccc(-c2cc(/N=C3\\SCC(=O)N3c3cccc(OC)c3)cs2)cc1", "Activity": "inactive"}
{"smiles": "O=C1N/C(=N/c2csc(-c3ccc(Cl)cc3)c2)S/C1=C\\c1ccccc1", "Activity": "inactive"}
{"smiles": "O=C1N/C(=N/c2csc(-c3ccc(Cl)cc3)c2)S/C1=C\\c1ccccn1", "Activity": "inactive"}
{"smiles": "O=C1N/C(=N/c2csc(-c3ccc(Cl)cc3)c2)S/C1=C\\c1ccc(Br)cc1", "Activity": "inactive"}
{"system": "HT-29", "test": "Induction of cell cycle arrest in human HT-29 cells assessed as increase in accumulation at S phase at 0.5 to 10 uM by propidium iodide staining based flow cytometry", "type": "functional", "conditions": "not given"}
{"smiles": "O=C1N/C(=N/c2csc(-c3ccc(Cl)cc3)c2)S/C1=C\\c1ccccc1", "Activity": "Active"}
{"smiles": "O=C1N/C(=N/c2csc(-c3ccc(Cl)cc3)c2)S/C1=C\\c1ccccn1", "Activity": "Active"}
{"smiles": "O=C1N/C(=N/c2csc(-c3ccc(Cl)cc3)c2)S/C1=C\\c1ccc(Br)cc1", "Activity": "Active"}
{"system": "HT-29", "test": "Induction of cell cycle arrest in human HT-29 cells assessed as increase in accumulation at G0/G1 phase at 0.5 to 10 uM by propidium iodide staining based flow cytometry", "type": "functional", "conditions": "not given"}
{"smiles": "COc1ccc(-c2cc(/N=C3\\SCC(=O)N3c3cccc(OC)c3)cs2)cc1", "Activity": "Active"}
{"system": "HT-29", "test": "Cytotoxicity against human HT-29 cells after 72 hrs by MTT assay", "type": "functional, cell-based", "conditions": "HT-29, 72 h", "how_it_was_run": "(§1)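 Cells seeded at 10^4/well, exposed 24 h later to graded concentrations (0.01–100 µM) for 72 h at 37°C; MTT 0.5 mg/ml for 2 h, formazan dissolved in DMSO, absorbance at 570 nm. […] Colon lines in DMEM, breast lines in RPMI, both with 10% FCS.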", "units": {"IC50": "µM"}}
{"smiles": "O=C1CS/C(=N\\c2csc(-c3cccc4ccccc34)c2)N1", "IC50": "> 50"}
{"smiles": "COc1cccc(N2C(=O)CS/C2=N\\c2csc(-c3ccc(C)cc3)c2)c1", "IC50": "> 50"}
{"smiles": "Cc1ccc(N2C(=O)CS/C2=N\\c2csc(-c3ccc(Cl)cc3)c2)cc1", "IC50": 28.9}
{"smiles": "O=C1CS/C(=N\\c2csc(-c3ccc(Cl)cc3)c2)N1c1cccc2ccccc12", "IC50": "> 50"}
{"smiles": "CCCCCC/C=C1\\S/C(=N\\c2csc(-c3ccc(Cl)cc3)c2)NC1=O", "IC50": 33.5}
{"smiles": "COc1ccc(-c2cc(/N=C3\\SCC(=O)N3c3cccc(OC)c3)cs2)cc1", "IC50": 11.7}
{"smiles": "COc1cccc(N2C(=O)CS/C2=N\\c2csc(-c3ccccc3)c2)c1", "IC50": 38.3}
{"smiles": "O=C1CS/C(=N\\c2c[se]c(-c3ccc(Cl)cc3)c2)N1", "IC50": "> 50"}
{"smiles": "CC(C)(C)c1cc(/N=C2/NC(=O)CS2)cs1", "IC50": "> 50"}
{"smiles": "CN(C)c1ccc(N2C(=O)CS/C2=N\\c2csc(-c3ccc(Cl)cc3)c2)cc1", "IC50": 29.2}
{"smiles": "COc1cccc(N2C(=O)CS/C2=N\\c2csc(-c3ccc(Cl)cc3)c2)c1", "IC50": 24.6}
{"smiles": "O=C1N/C(=N/c2csc(-c3ccc(Cl)cc3)c2)S/C1=C\\c1ccc(O)cc1", "IC50": "> 50"}
{"smiles": "O=C1N/C(=N/c2csc(-c3ccc(Cl)cc3)c2)S/C1=C\\c1ccccc1", "IC50": 10.5}
{"smiles": "O=C1N/C(=N/c2csc(-c3ccc(Cl)cc3)c2)S/C1=C\\c1ccccn1", "IC50": 11.5}
{"smiles": "O=C1N/C(=N/c2csc(-c3ccc(Cl)cc3)c2)S/C1=C\\c1ccc(Br)cc1", "IC50": 2}
{"system": "not listed separately", "test": "Cytotoxicity against human HCT116 cells after 72 hrs by MTT assay", "type": "functional, cell-based", "conditions": "HCT-116, 72 h", "how_it_was_run": "as §1", "units": {"IC50": "µM"}}
{"smiles": "O=C1CS/C(=N\\c2csc(-c3cccc4ccccc34)c2)N1", "IC50": "> 50"}
{"smiles": "COc1cccc(N2C(=O)CS/C2=N\\c2csc(-c3ccc(C)cc3)c2)c1", "IC50": 41}
{"smiles": "COc1ccc(-c2cc(/N=C3\\SCC(=O)N3c3cccc(OC)c3)cs2)cc1", "IC50": 2.7}
{"smiles": "CC(C)(C)c1cc(/N=C2/NC(=O)CS2)cs1", "IC50": "> 50"}
{"smiles": "COc1cccc(N2C(=O)CS/C2=N\\c2csc(-c3ccc(Cl)cc3)c2)c1", "IC50": "> 50"}
{"smiles": "O=C1N/C(=N/c2csc(-c3ccc(Cl)cc3)c2)S/C1=C\\c1ccccc1", "IC50": 11.2}
{"smiles": "O=C1N/C(=N/c2csc(-c3ccc(Cl)cc3)c2)S/C1=C\\c1ccccn1", "IC50": 21.6}
{"smiles": "O=C1N/C(=N/c2csc(-c3ccc(Cl)cc3)c2)S/C1=C\\c1ccc(Br)cc1", "IC50": 3.3}
{"system": "SW-620", "test": "Cytotoxicity against human SW620 cells after 72 hrs by MTT assay", "type": "functional, cell-based", "conditions": "SW-620, 72 h", "how_it_was_run": "as §1", "units": {"IC50": "µM"}}
{"smiles": "O=C1CS/C(=N\\c2csc(-c3cccc4ccccc34)c2)N1", "IC50": "> 50"}
{"smiles": "COc1cccc(N2C(=O)CS/C2=N\\c2csc(-c3ccc(C)cc3)c2)c1", "IC50": "> 50"}
{"smiles": "Cc1ccc(N2C(=O)CS/C2=N\\c2csc(-c3ccc(Cl)cc3)c2)cc1", "IC50": "> 50"}
{"smiles": "O=C1CS/C(=N\\c2csc(-c3ccc(Cl)cc3)c2)N1c1cccc2ccccc12", "IC50": 19.5}
{"smiles": "COc1ccc(-c2cc(/N=C3\\SCC(=O)N3c3cccc(OC)c3)cs2)cc1", "IC50": 3.5}
{"smiles": "O=C1CS/C(=N\\c2c[se]c(-c3ccc(Cl)cc3)c2)N1", "IC50": "> 50"}
{"smiles": "CC(C)(C)c1cc(/N=C2/NC(=O)CS2)cs1", "IC50": "> 50"}
{"smiles": "COc1cccc(N2C(=O)CS/C2=N\\c2csc(-c3ccc(Cl)cc3)c2)c1", "IC50": 33}
{"smiles": "O=C1N/C(=N/c2csc(-c3ccc(Cl)cc3)c2)S/C1=C\\c1ccccc1", "IC50": "> 50"}
{"smiles": "O=C1N/C(=N/c2csc(-c3ccc(Cl)cc3)c2)S/C1=C\\c1ccccn1", "IC50": "> 50"}
{"smiles": "O=C1N/C(=N/c2csc(-c3ccc(Cl)cc3)c2)S/C1=C\\c1ccc(Br)cc1", "IC50": 0.7}
{"system": "MCF7", "test": "Cytotoxicity against human MCF7 cells after 72 hrs by MTT assay", "type": "functional, cell-based", "conditions": "MCF7, 72 h", "how_it_was_run": "as §1", "units": {"IC50": "µM"}}
{"smiles": "O=C1CS/C(=N\\c2csc(-c3cccc4ccccc34)c2)N1", "IC50": "> 50"}
{"smiles": "COc1cccc(N2C(=O)CS/C2=N\\c2csc(-c3ccc(C)cc3)c2)c1", "IC50": "> 50"}
{"smiles": "Cc1ccc(N2C(=O)CS/C2=N\\c2csc(-c3ccc(Cl)cc3)c2)cc1", "IC50": "> 50"}
{"smiles": "O=C1CS/C(=N\\c2csc(-c3ccc(Cl)cc3)c2)N1c1cccc2ccccc12", "IC50": "> 50"}
{"smiles": "CCCCCC/C=C1\\S/C(=N\\c2csc(-c3ccc(Cl)cc3)c2)NC1=O", "IC50": "> 50"}
{"smiles": "COc1ccc(-c2cc(/N=C3\\SCC(=O)N3c3cccc(OC)c3)cs2)cc1", "IC50": 1.9}
{"smiles": "O=C1CS/C(=N\\c2c[se]c(-c3ccc(Cl)cc3)c2)N1", "IC50": "> 50"}
{"smiles": "CC(C)(C)c1cc(/N=C2/NC(=O)CS2)cs1", "IC50": "> 50"}
{"smiles": "CN(C)c1ccc(N2C(=O)CS/C2=N\\c2csc(-c3ccc(Cl)cc3)c2)cc1", "IC50": "> 50"}
{"smiles": "COc1cccc(N2C(=O)CS/C2=N\\c2csc(-c3ccc(Cl)cc3)c2)c1", "IC50": "> 50"}
{"smiles": "O=C1N/C(=N/c2csc(-c3ccc(Cl)cc3)c2)S/C1=C\\c1ccc(O)cc1", "IC50": "> 50"}
{"smiles": "O=C1N/C(=N/c2csc(-c3ccc(Cl)cc3)c2)S/C1=C\\c1ccccc1", "IC50": "> 50"}
{"smiles": "O=C1N/C(=N/c2csc(-c3ccc(Cl)cc3)c2)S/C1=C\\c1ccccn1", "IC50": 30.2}
{"smiles": "O=C1N/C(=N/c2csc(-c3ccc(Cl)cc3)c2)S/C1=C\\c1ccc(Br)cc1", "IC50": 2.5}
{"system": "MDA-MB-231", "test": "Cytotoxicity against human MDA-MB-231 cells after 72 hrs by MTT assay", "type": "functional, cell-based", "conditions": "MDA-MB-231, 72 h", "how_it_was_run": "as §1", "units": {"IC50": "µM"}}
{"smiles": "O=C1CS/C(=N\\c2csc(-c3cccc4ccccc34)c2)N1", "IC50": "> 50"}
{"smiles": "COc1cccc(N2C(=O)CS/C2=N\\c2csc(-c3ccc(C)cc3)c2)c1", "IC50": "> 50"}
{"smiles": "COc1ccc(-c2cc(/N=C3\\SCC(=O)N3c3cccc(OC)c3)cs2)cc1", "IC50": 2.7}
{"smiles": "CC(C)(C)c1cc(/N=C2/NC(=O)CS2)cs1", "IC50": "> 50"}
{"smiles": "COc1cccc(N2C(=O)CS/C2=N\\c2csc(-c3ccc(Cl)cc3)c2)c1", "IC50": "> 50"}
{"smiles": "O=C1N/C(=N/c2csc(-c3ccc(Cl)cc3)c2)S/C1=C\\c1ccccc1", "IC50": 18}
{"smiles": "O=C1N/C(=N/c2csc(-c3ccc(Cl)cc3)c2)S/C1=C\\c1ccccn1", "IC50": 10.9}
{"smiles": "O=C1N/C(=N/c2csc(-c3ccc(Cl)cc3)c2)S/C1=C\\c1ccc(Br)cc1", "IC50": 3.5}
{"system": "HT-29", "test": "Growth inhibition of human HT-29 cells at cytotoxic IC50 level after 3 days by trypan blue dye exclusion assay", "type": "functional", "conditions": "not given", "how_it_was_run": "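HT29 cells treated 48 h after seeding, dosed daily with daily medium change over three days; drug diluted in DMSO, controls 0.1% (v/v) DMSO. Cells trypsinized, mixed 1:1 with 0.04% trypan blue, live cells counted by hematimeter. Reported as mitotic index (treated/DMSO count); triplicates from two independent experiments.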", "units": {"growth inhibition (GI)": "%"}}
{"smiles": "COc1ccc(-c2cc(/N=C3\\SCC(=O)N3c3cccc(OC)c3)cs2)cc1", "growth inhibition (GI)": 50}
{"smiles": "O=C1N/C(=N/c2csc(-c3ccc(Cl)cc3)c2)S/C1=C\\c1ccccn1", "growth inhibition (GI)": 40}
{"smiles": "O=C1N/C(=N/c2csc(-c3ccc(Cl)cc3)c2)S/C1=C\\c1ccc(Br)cc1", "growth inhibition (GI)": 25}
